Sampled rows, rich in hits. Any-hit rate of the full collection: about 2.2%.
GRK2 inh = inhibitors of human GRK2 displacing RNA aptamer; P25098; bead flow cytometry, FAM-aptamer displacement from GRK2; inhibition of aptamer binding, % at 10 µM; actives 0.59% (n = 330,000); AID 488847;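 active means inhibition of aptamer binding above 40%, roughly 3 SD of noise, on plates passing a quality check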;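 further: median bead fluorescence of bound FAM aptamer so fluorescent compounds give negative values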
DNMT1 inh = DNMT1 (human) enzyme inhibition; P26358; DNMT1 molecular beacon, Hinp1I cleavage, fluorescence; inhibition (reported as % activation of signal), % at 10 µM; actives 0.83% (n = 360,000); AID 588458; in the data active means inhibition above about 50%
LMPTP block = LMPTP (human) inhibition; P24666; recombinant LMPTP-A, OMFP fluorogenic substrate, fluorescence intensity; inhibition, % at 20 µM; actives 0.22% (n = 360,000); AID 651560;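 active means compounds that cut the enzyme signal by at least half of the control window in the single-dose screen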;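 further: plate controls were DMSO wells with enzyme plus substrate for no effect and substrate without enzyme for full effect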
Target sequence (P24666 whole entry, looked up): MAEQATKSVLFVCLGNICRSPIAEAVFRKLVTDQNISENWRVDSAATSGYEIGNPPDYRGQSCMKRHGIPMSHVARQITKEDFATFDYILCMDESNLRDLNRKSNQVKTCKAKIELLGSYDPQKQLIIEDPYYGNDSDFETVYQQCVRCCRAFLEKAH
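Test system – LMPTP-A phosphatase enzyme · Quantity – 0.625 nM LMPTP-A final · Reagent – OMFP substrate, 400 µM final · Dosing – one test concentration per compound, 20 µM, with 3% DMSO overall · Timing – 50 min enzyme reaction at room temperature, protected from light · Detection – fluorescence intensity · Controls – substrate-only low control, DMSO enzyme-plus-substrate high control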
SUMO1 PPI mod = modulators of human SUMO1-mediated protein-protein interactions. P63165. SUMO1 binding to a labelled peptide, TR-FRET, 1 h. inhibition, % at 20 µM. actives 0.33% (n = 360,000). AID 602429; in the data active means inhibition above about 37%
Target sequence (P63165 whole entry, looked up): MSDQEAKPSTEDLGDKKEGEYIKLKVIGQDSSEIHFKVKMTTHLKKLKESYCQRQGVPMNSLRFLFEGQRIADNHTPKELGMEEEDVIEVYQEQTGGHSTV
STEP block = inhibitors of human striatal-enriched phosphatase STEP | actives 0.25% (n = 360,000) | inhibition, % at 20 µM | P54829 | recombinant STEP, OMFP fluorogenic substrate, fluorescence;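 active means inhibition at 20 µM, scaled per plate between control wells, above about 37%, limit read from the data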;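 further: 0% = DMSO with enzyme and substrate and 100% = substrate only without enzyme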
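Also added – OMFP at 25 µM · Test system – STEP tyrosine phosphatase · Technique – FITC-channel fluorescence of OMFP product · Schedule – 20 min at room temperature, dark · Evaluation – control-normalized % inhibition with plate pattern correction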
Scp1 inh = inhibitors of human Scp-1 phosphatase. Q9GZU7. Recombinant Scp1, phosphopeptide, malachite green phosphate absorbance. inhibition, % at 20 µM. actives 0.88% (n = 340,000);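 active means inhibition above about 50% at 20 µM, limit read from the data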;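 further: plate controls were DMSO wells with enzyme for no effect and wells lacking enzyme for full effect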
Target sequence (Q9GZU7 76-261 limits assumed): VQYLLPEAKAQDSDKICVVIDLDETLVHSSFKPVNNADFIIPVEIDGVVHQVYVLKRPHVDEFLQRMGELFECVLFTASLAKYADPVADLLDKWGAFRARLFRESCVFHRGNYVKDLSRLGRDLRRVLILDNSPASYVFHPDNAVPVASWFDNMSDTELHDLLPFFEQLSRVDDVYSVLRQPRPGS
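System: SCP-1 catalytic domain; Reagent: Phospho 17-mer peptide substrate; Doses: one concentration, 20 µM, with 1.0% DMSO; Incubation: 45 min room-temperature reaction, 5 min colour, 30 min stabiliser; Signal: Phosphate-binding colour reagent, absorbance read at 630 nm.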
GRK2 inh confirm = confirmation of human GRK2 inhibitors displacing RNA aptamer; shares compounds with GRK2 inh; bead-bound GRK2, FAM-aptamer displacement, flow cytometry; aptamer displacement, % at 10 µM; actives 4% (n = 2,000); AID 504451;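 active means aptamer displacement above 40%, near three times the noise of non-fluorescent compounds, on plates passing quality checks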;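 further: negative values mostly reflect intrinsic compound fluorescence rather than true enhancement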
FAM quench CP1 = aptamer fluorescence quenching in GRK2 counter-screen; 2,000 tested, under 10 active; AID 504580; shares compounds with GRK2 inh; Carboxyfluorescein RNA aptamer on beads, flow cytometry quenching; hits give low values; fluorescence response (% of DMSO), % at 10 µM;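 active means compounds that quench the bead-bound fluorescent RNA probe, cutting fluorescence to under half of the solvent control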;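 further: counterscreen run without GRK2 so only probe quenching by compound is measured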
GRK2 confirm 2 = confirmation of human GRK2 inhibitors binding RNA aptamer site | shares compounds with GRK2 inh | bead-bound GRK2, FAM-aptamer displacement, flow cytometry | inhibition of aptamer binding, % at 10 µM | 360 tested, under 10 active | AID 504782;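 active means inhibition of aptamer binding above 40%, about triple the noise seen with nonglowing compounds, on plates passing quality control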;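 further: negative values mostly come from compounds that fluoresce themselves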
FAM quench CP2 = quenches fluorescent RNA aptamer, GRK2 hit artifact | shares compounds with GRK2 inh | carboxyfluorescein RNA aptamer beads, flow cytometry quenching; hits give low values | fluorescence response vs DMSO, % at 10 µM | 360 tested, under 10 active | AID 588494;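 active means response vs DMSO under 50%, meaning signal dropped by over half, treated as fluorescence quencher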;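 further: labelled aptamer on streptavidin beads without GRK2 as a quench counter-screen; 100% = bead fluorescence of DMSO wells and lower means quenching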
An asterisk follows results filed as active; / = no result shown.

SMILES | GRK2 inh | DNMT1 inh | LMPTP block | SUMO1 PPI mod | STEP block | Scp1 inh | GRK2 inh confirm | FAM quench CP1 | others
O=C(CC(=O)c1ccccc1)Nc1cccc([N+](=O)[O-])c1 | / | -5 | 0 | -30 | 2 | / | / | /
CC(C)N1CCC(C)(C(=O)Nc2cc(-c3ccccc3)nn2C)C1 (stereo unspecified) | / | 1 | 0 | -4 | -1 | / | / | /
C(=N/n1c2ccccc2c2ccccc21)/c1ccco1 | 96* | -3 | 4 | -2 | -1 | -5 | -1 | 101
N=c1c2ccccc2nc2n1CCCCC2 | / | 5 | 0 | 2 | -2 | / | / | /
O=c1c2c3c(sc2nc(NCCO)n1CCc1ccccc1)CCCCC3 | 90* | -6 | 2 | 8 | 1 | -1 | -4 | 94
O=C(NN1C(=O)C2C(C1=O)C1C=CC2C12CC2)c1ccc(Cl)cc1 (stereo unspecified) | 1 | -2 | -3 | 1 | 2 | -4 | / | /
CC(C)Oc1ccc(CNCC2(O)CCOC(C)(C)C2)cc1 (stereo unspecified) | 57* | -1 | 0 | -1 | -1 | -2 | -2 | 101
COc1ccc(C2=NO[C@@H]3C(=O)N(c4cccc(C)c4C)C(=O)[C@H]23)cc1OC | 0 | 0 | 0 | -4 | -2 | -13 | / | / | GRK2 confirm 2=10;FAM quench CP2=100
CNC(=O)c1ccsc1NC(=O)CCS(=O)(=O)c1ccc(Cl)cc1 | 1 | -2 | 0 | -3 | 3 | -1 | / | /
COc1cccc(-c2cc(C(=O)Nc3ccc(OC)c(OC)c3)no2)c1 | 98* | -12 | 2 | -1 | -1 | 39 | 3 | 99
O=C(O)c1cc(-c2ccc(/C=c3\sc4nc5ccc(Br)cc5n4c3=O)o2)ccc1Cl | 19 | / | / | / | / | / | / | /
CNC(=O)c1c(NC(=O)CCS(=O)(=O)c2ccccc2)sc2c1CCN(C(=O)OC)C2 | 30 | -3 | 0 | 2 | -1 | -6 | / | / | GRK2 confirm 2=13;FAM quench CP2=104
O=C(Nc1ccc(F)cc1)C(c1ccccc1OC(F)(F)F)N1CCN(C(=O)c2ccco2)CC1 (stereo unspecified) | / | / | 0 | -1 | / | / | / | /
Cc1nn(C)c(C)c1C(C)NC(=O)c1cc(COc2ccc(F)c(F)c2)on1 (stereo unspecified) | 3 | 0 | -1 | -2 | -2 | -3 | / | /
Clc1ccccc1Nc1nnc(-c2ccncc2)s1 | 3 | -3 | -1 | -11 | 0 | -8 | / | /
CC1CCN(c2ccc([N+](=O)[O-])cn2)CC1 | 55* | -2 | -2 | -28 | -2 | -8 | / | / | GRK2 confirm 2=3;FAM quench CP2=98
O=c1c2c(ncn2C2CCCC2)n(Cc2ccccc2)c(=O)n1CCOc1ccc(Br)cc1 | 100* | -1 | 1 | -2 | -2 | -3 | / | / | GRK2 confirm 2=-14;FAM quench CP2=107
Cc1ccsc1C(=O)N1CCCC(CO)(Cc2ccccc2)C1 (stereo unspecified) | 45* | 3 | 1 | 5 | 0 | -6 | / | / | GRK2 confirm 2=-9;FAM quench CP2=98
Cc1c(C(=O)Nc2ccc(F)cc2)oc2ccc(S(=O)(=O)N3CC(C)CC(C)C3)cc12 (stereo unspecified) | 12 | 14 | 2 | 1 | 1 | -8 | -3 | 100
COc1ccc(N(C(=O)c2ccco2)S(=O)(=O)c2cccs2)cc1 | 98* | -3 | 0 | -3 | -8 | 1 | -1 | 97
O=C1NC[C@@H](CCCCN2C[C@H](Cc3ccc(O)cc3)N(CCc3ccc(O)cc3)C(=O)C2=O)N(CCc2ccccc2)C1=O | / | / | 2 | 10 | / | / | / | /
C(=Cc1nc2ccccc2o1)c1ccc2c(c1)OCO2 | / | -3 | -1 | -15 | 0 | / | / | /
O=C(NCCc1ccc(Cl)cc1)c1cccc(S(=O)(=O)N2CCCC2)c1 | / | 0 | -1 | 2 | 3 | / | / | /
CNc1nc(Nc2ccc(C(=O)OC)cc2)c2sccc2n1 | / | 1 | 40 | 9 | 1 | / | / | /
CC1Sc2ccc(S(=O)(=O)CCC(=O)NCc3ccc(Cl)cc3)cc2NC1=O (stereo unspecified) | 48* | 7 | 4 | 11 | 25 | 25 | 2 | 103 | GRK2 confirm 2=31;FAM quench CP2=98
SMILES | GRK2 inh | DNMT1 inh | LMPTP block | SUMO1 PPI mod | STEP block | Scp1 inh | GRK2 inh confirm | FAM quench CP1 | others
CC(C)Oc1cc(F)ccc1-c1cc(C(=O)NCc2ccccn2)[nH]n1 | / | 9 | 1 | 2 | -2 | / | / | /
CN(C)CC(=O)c1c(N)n(Cc2ccccc2)c(=O)n(C)c1=O | 6 | 2 | -1 | -3 | 0 | -3 | / | /
CCNc1c(NS(=O)(=O)c2ccc(OC)c(Cl)c2)c(=O)oc2ccccc12 | 69* | 1 | 0 | -2 | -4 | -3 | 5 | 101
COc1cccc2sc3ccc(NCCC4CCCN4C)cc3c(=O)c12 (stereo unspecified) | 0 | 0 | 5 | -25 | 3 | 0 | / | /
O=C(O)c1cc(N/N=C/c2cccc3ccccc23)ccc1Cl | 0 | 2 | -1 | 7 | 0 | -3 | / | /
Cc1ccc(Cl)cc1NC(=O)COC(=O)c1ccccc1O | 85* | 13 | 0 | -2 | -1 | 21 | -5 | 98
CCC(CO)Oc1cc(NC(=O)c2ccc(OC)cc2)c2ncn(C(C)C)c2c1 (stereo unspecified) | 0 | -12 | 2 | -1 | -2 | 3 | / | /
COc1ccc(CCC(C)N(C)Cc2ccccc2)cc1 (stereo unspecified) | 37 | 0 | -3 | 7 | -6 | -4 | 0 | 93
O=C(NN1C(=O)/C(=C\c2ccc(O)c([N+](=O)[O-])c2)SC1=S)c1ccccc1Cl | 2 | 0 | 3 | -2 | 14 | -3 | / | /
CN1C/C(=C/c2ccsc2)C(=O)/C(=C/c2ccsc2)C1 | 63* | 4 | 0 | -7 | 3 | -10 | 0 | 96
